Experimental data taken from ChEMBL document CHEMBL4680189, “Immunosuppressive properties of amino acid and peptide derivatives of mycophenolic acid” (Eur J Med Chem, 2020).
pEC50, pIC50: −log10 of the molar value. Activity calls are given as the source filed them. The calls are words filed in the database; no cut-off is given here. Where a SMILES comes first, the peptide text is derived from it. [ ]: non-standard residue; d: D form. The star is where a group is joined. Mycophenolyl = COc1c(C)c2c(c(O)c1C/C=C(\C)CCC(=O)*)C(=O)OC2; Arg(NO2) = N=C(NCCC[C@H](N)C(=O)O)N[N+](=O)[O-]

How the values were obtained:
Jurkat [1] = assay: Immunosuppression-mediated cytotoxicity against human Jurkat T cells assessed as reduction in cell viability incubated for 48 hrs by MTT assay; format: cell-based
In short: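 Jurkat cells in RPMI-1640 with 10% FBS and P/S, 50×10^3 cells/well, exposed in triplicate to serial dilutions from 1 mg/mL (DMSO/medium) for 48 h at 37 °C, 5% CO2. MTT (5 mg/ml) then added for 3 h. Formazan dissolved in 0.4 N HCl–isopropanol, absorbance read at 570 nm. IC50 from curve fitting; viability at 1 mg/mL used where IC50 could not be reached.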

[2] = Immunosuppression-mediated cytotoxicity against anti-CD3/anti-CD28-stimulated human PBMC cells assessed as reduction in cell viability incubated for 72 hrs by MTT assay; format: cell-based
In short: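 PBMC from buffy coats of healthy donors, isolated on a Ficoll gradient with erythrocyte lysis. Plated at 50×10^3 cells/well with anti-CD3/anti-CD28, serial compound dilutions, in triplicate. Incubated 72 h, 37 °C, 5% CO2. MTT added for 3 h, formazan dissolved in acidified isopropanol (0.4 N HCl), A570 read. Three donors averaged; IC50 from curve fit.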

Jurkat [3] = assay: Immunosuppression-mediated antiproliferative activity against human Jurkat T cells assessed as inhibition of cell growth incubated for 48 hrs by VPD450 staining based flow cytometry; format: functional
In short: (§1)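 Cells stained with VPD450 (2 μL of 1 mM dye per 10-30×10^6 cells in 1 mL PBS, 15 min, 37 °C), washed. PBMC: 50×10^3 cells/well with anti-CD3/anti-CD28, serial compound dilutions, 72 h. Jurkat: 50×10^3 cells/well, 48 h. 37 °C, 5% CO2, triplicate. Dye dilution by flow cytometry; EC50 from curve fit.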

[4] = Immunosuppression-mediated antiproliferative activity against anti-CD3/anti-CD28-stimulated human PBMC cells assessed as inhibition of cell growth incubated for 72 hrs by VPD450 staining based flow cytometry; format: functional; in short: as §1
[5] = Selectivity index, ratio of IC50 for cytotoxicity against human Jurkat T cells by MTT assay to EC50 for antiproliferative activity against human Jurkat T cells by VPD450 staining based flow cytometry
In short: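 Jurkat IC50 from the 48 h MTT assay (50×10^3 cells/well, triplicate) divided by Jurkat EC50. […] Cells treated 48 h with serial dilutions, then dye dilution read by flow cytometry and fitted.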

[6] = Selectivity index, ratio of IC50 for cytotoxicity against human PBMC by MTT assay to EC50 for antiproliferative activity against human PBMC by VPD450 staining based flow cytometry
In short: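 Ratio of the MTT cytotoxicity IC50 (72 h, stimulated PBMC) to the VPD450 antiproliferative EC50 (72 h, stimulated PBMC), both from fitted concentration-response curves.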

PBMC = assay: Immunosuppression-mediated antiproliferative activity against anti-CD3/anti-CD28-stimulated human PBMC cells assessed as inhibition of cell growth incubated for 72 hrs in presence of GMP by VPD450 staining based flow cytometry; format: functional
In short: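 VPD450-stained PBMC, 50×10^3 cells/well, anti-CD3/anti-CD28 stimulation, serial compound dilutions plus GMP at 50 μM in the well. Incubated 72 h at 37 °C, 5% CO2, in triplicate. Proliferation read by flow cytometry as dye dilution and expressed relative to controls.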

[7] = Stability in human Jurkat T cells assessed as compound remaining at EC50 concentration after 5 days by HPLC-MS analysis; format: ADME, cell-based; conditions: time 5 day, read-out: Stabilty
In short: (§2)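 Compounds incubated at their EC50 concentrations with Jurkat cells for 5 days, sampled daily. Amount measured by HPLC-MS: C18 column at 40 °C, 0.4 mL/min, 0.1% HCOOH water to ACN/MeOH gradient, UV 254 nm, ESI-MS. Peak area on day 1 taken as 100%.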

Jurkat [8] = assay: Immunosuppression-mediated antiproliferative activity against human Jurkat T cells assessed as inhibition of cell growth at 1 mg/ml incubated for 48 hrs by VPD450 staining based flow cytometry relative to control; format: functional; set-up: scale not given: the % may be the effect or the level left
In short: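 Jurkat cells stained with VPD450 (2 μL of 1 mM dye per 10-30×10^6 cells, 15 min, 37 °C) and plated at 50×10^3 cells/well. Compound added at the top concentration, 1 mg/mL (1 mg dissolved in 20 μL DMSO, made up to 1 mL with medium). 48 h at 37 °C, 5% CO2, in triplicate. Read by flow cytometry; […].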

[9] = Stability in human Jurkat T cells assessed as compound remaining at EC50 concentration after 3 days by HPLC-MS analysis; format: ADME, cell-based; conditions: time 3 day, read-out: Stabilty; in short: as §2
Jurkat [10] = assay: Immunosuppression-mediated cytotoxicity against human Jurkat T cells assessed as reduction in cell viability at 1 mg/ml incubated for 48 hrs by MTT assay relative to control; format: cell-based
In short: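 Jurkat cells (RPMI-1640, 10% FBS) plated at 50×10^3 cells/well and exposed to 1 mg/mL compound (1 mg in 20 μL DMSO, made up to 1 mL with medium). 48 h at 37 °C, 5% CO2, in triplicate. MTT (5 mg/mL stock) for 3 h, acidified isopropanol, A570. Viability calculated at that concentration.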

[11] = Immunosuppression-mediated cytotoxicity against anti-CD3/anti-CD28-stimulated human PBMC cells assessed as reduction in cell viability at 1 mg/ml incubated for 72 hrs by MTT assay relative to control; format: cell-based
In short: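 Anti-CD3/anti-CD28-stimulated PBMC, 50×10^3 cells/well, exposed to compound at the highest concentration, 1 mg/mL, for 72 h at 37 °C, 5% CO2, in triplicate. MTT for 3 h, acidified isopropanol, A570. Viability calculated at that concentration; three donors averaged.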

| remaining at 120 h [7] [%] | SMILES | pIC50 (Jurkat [1]) | pIC50 [2] | pEC50 (Jurkat [3]) | pEC50 [4] | Ratio IC50/EC50 [5] | Ratio IC50/EC50 [6] | Activity (PBMC) | Activity (Jurkat [8]) [%] | remaining at 72 h [9] [%] | Activity (Jurkat [10]) [%] | Activity [11] [%] |
| --- | --- | --- | --- | --- | --- | --- | --- | --- | --- | --- | --- | --- |
| > 40 | COC(=O)[C@@H](NC(=O)CC/C(C)=C/Cc1c(O)c2c(c(C)c1OC)COC2=O)[C@@H](C)O | 4.77 | 4.24 | 5.00 | 5.00 | 1.8 | 5.7 | inactive | – | – | – | – |
| – | COC(=O)[C@H](CCCNC(=N)N[N+](=O)[O-])NC(=O)[C@@H]1CCCN1C(=O)[C@H](CCCCNC(=O)[C@H](C)N)NC(=O)[C@@H](NC(=O)CC/C(C)=C/Cc1c(O)c2c(c(C)c1OC)COC2=O)[C@@H](C)O (Mycophenolyl-TK(Ala)P[Arg(NO2)]-OMe) | 3.00 | 3.25 | – | 3.59 | – | 2.2 | – | 55.31 | 50 | – | – |
| – | COC(=O)[C@H](CCCNC(=N)N[N+](=O)[O-])NC(=O)[C@@H]1CCCN1C(=O)[C@H](CCCCNC(=O)[C@@H](N)C(C)C)NC(=O)[C@@H](NC(=O)CC/C(C)=C/Cc1c(O)c2c(c(C)c1OC)COC2=O)[C@@H](C)O (Mycophenolyl-TK(Val)P[Arg(NO2)]-OMe) | – | – | – | 3.36 | – | – | inactive | 55.1 | – | 66.56 | 56.81 |
| – | COC(=O)[C@H](CCCNC(=N)N[N+](=O)[O-])NC(=O)[C@@H]1CCCN1C(=O)[C@H](CCCCN)NC(=O)[C@@H](NC(=O)CC/C(C)=C/Cc1c(O)c2c(c(C)c1OC)COC2=O)[C@@H](C)O (Mycophenolyl-TKP[Arg(NO2)]-OMe) | – | – | – | 3.89 | – | – | – | 60.78 | – | 85.82 | 99.09 |
| – | COC(=O)[C@@H](NC(=O)[C@H](CCCCNC(=O)[C@@H](N)CC(C)C)NC(=O)[C@@H]1CCCN1C(=O)[C@H](CCCNC(=N)N[N+](=O)[O-])NC(=O)CC/C(C)=C/Cc1c(O)c2c(c(C)c1OC)COC2=O)[C@@H](C)O (Mycophenolyl-[Arg(NO2)]PK(Leu)T-OMe) | – | 3.28 | – | 3.79 | – | 3.2 | – | 63.04 | – | 61.34 | – |
| – | COC(=O)[C@@H](NC(=O)[C@H](CCCCN)NC(=O)[C@@H]1CCCN1C(=O)[C@H](CCCNC(=N)N[N+](=O)[O-])NC(=O)CC/C(C)=C/Cc1c(O)c2c(c(C)c1OC)COC2=O)[C@@H](C)O (Mycophenolyl-[Arg(NO2)]PKT-OMe) | 3.01 | 3.20 | 3.18 | 4.45 | 1.5 | 18 | inactive | – | 50 | – | – |
